Assay results reported in ChEMBL document CHEMBL1914430, “Synthesis of some new 1,3,5-trisubstituted pyrazolines bearing benzene sulfonamide as anticancer and anti-inflammatory agents” (Bioorg Med Chem Lett, 2011).

Tests used:
Assay type in all cases: functional
SK-MEL-5 = assay: Anticancer activity against human SK-MEL-5 cells after 48 hrs; conditions: SK-MEL-5, 48 h
In short: (§1)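 NCI 60-line panel protocol with a 48 h incubation. Per line: GI50 = concentration giving 50% decrease in net cell growth; TGI = total growth inhibition; LC50 = net 50% loss of initial cells. When the level was not reached or was exceeded, the value is given as greater or less than the highest or lowest concentration tested.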

MDA-MB-435 = assay: Anticancer activity against human MDA-MB-435 cells after 48 hrs; conditions: MDA-MB-435, 48 h
In short: (§2)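 NCI Drug Evaluation Branch 60-cell-line screen across leukemia, melanoma, lung, colon, CNS, ovarian, renal, prostate and breast panels. The incubation period is 48 h. Parameters are derived from dose–response data: GI50 is the concentration giving 50% decrease in net growth, TGI is total growth inhibition, and LC50 is net 50% loss of initial cells. Values beyond the tested range are reported as greater or less than the maximum or minimum concentration.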

MDA-MB-468 = assay: Anticancer activity against human MDA-MB-468 cells after 48 hrs; conditions: MDA-MB-468, 48 h; in short: as §2
CCRF-CEM = assay: Anticancer activity against human CCRF-CEM cells after 48 hrs; in short: as §2
[1] = Anticancer activity against human Hs 578T cells after 48 hrs; in short: as §2
SR = assay: Anticancer activity against human SR cells after 48 hrs; in short: as §1
OVCAR-8 = assay: Anticancer activity against human OVCAR8 cells after 48 hrs; conditions: OVCAR-8, 48 h; in short: as §1
SW-620 = assay: Anticancer activity against human SW620 cells after 48 hrs; conditions: SW-620, 48 h; in short: as §1
DU-145 = assay: Anticancer activity against human DU145 cells after 48 hrs; conditions: DU-145, 48 h; in short: as §2
PC-3 = assay: Anticancer activity against human PC3 cells after 48 hrs; conditions: PC-3, 48 h; in short: as §1
NCI-H226 = assay: Anticancer activity against human NCI-H226 cells after 48 hrs; conditions: NCI-H226, 48 h; in short: as §1
MOLT-4 = assay: Anticancer activity against human MOLT4 cells after 48 hrs; conditions: MOLT-4, 48 h; in short: as §1
SNB-75 = assay: Anticancer activity against human SNB75 cells after 48 hrs; conditions: SNB-75, 48 h; in short: as §1
HL-60(TB) = assay: Anticancer activity against human HL-60(TB) cells after 48 hrs; conditions: HL-60, 48 h
In short: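 NCI 60-cell-line panel protocol: cells exposed to compound for 48 h. Initial one-dose screen at 10⁻⁵ M. GI50 = concentration giving 50% decrease in net cell growth. TGI = concentration giving total growth inhibition. LC50 = concentration giving net 50% loss of initial cells at the end of incubation. A value not reached or exceeded is reported as greater or less than the highest or lowest concentration tested.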

RPMI-8226 = assay: Anticancer activity against human RPMI8226 cells after 48 hrs; conditions: RPMI-8226, 48 h; in short: as §1
HCC 2998 = assay: Anticancer activity against human HCC2998 cells after 48 hrs; conditions: HCC 2998, 48 h; in short: as §2
U-251 = assay: Anticancer activity against human U251 cells after 48 hrs; conditions: U-251, 48 h
In short: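 NCI ~60 human tumour cell line panel with a 48 h incubation. GI50 is the concentration giving a 50% fall in net growth, TGI gives total growth inhibition, and LC50 gives a net 50% loss of initial cells. An effect not reached or exceeded is reported as greater or less than the highest or lowest concentration tested.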

NCI/ADR-RES = assay: Anticancer activity against human NCI/ADR-RES cells after 48 hrs; in short: as §1
786-0 = assay: Anticancer activity against human 786-0 cells after 48 hrs; conditions: 786-0, 48 h; in short: as §2
MDA-MB-231 = assay: Anticancer activity against human MDA-MB-231 cells after 48 hrs; conditions: MDA-MB-231, 48 h; in short: as §2
ACHN = assay: Anticancer activity against human ACHN cells after 48 hrs; in short: as §2
SF-268 = assay: Anticancer activity against human SF268 cells after 48 hrs; conditions: SF-268, 48 h; in short: as §1
LOX IMVI = assay: Anticancer activity against human LOXIMVI cells after 48 hrs; in short: as §2
HOP-92 = assay: Anticancer activity against human HOP92 cells after 48 hrs; conditions: HOP-92, 48 h; in short: as §2
OVCAR-4 = assay: Anticancer activity against human OVCAR4 cells after 48 hrs; conditions: OVCAR-4, 48 h; in short: as §1
OVCAR-5 = assay: Anticancer activity against human OVCAR5 cells after 48 hrs; conditions: OVCAR-5, 48 h; in short: as §1
NCI-H460 = assay: Anticancer activity against human NCI-H460 cells after 48 hrs; conditions: NCI-H460, 48 h; in short: as §1
IGROV-1 = assay: Anticancer activity against human IGROV1 cells after 48 hrs; conditions: IGROV-1, 48 h; in short: as §2
HT-29 = assay: Anticancer activity against human HT-29 cells after 48 hrs; conditions: HT-29, 48 h; in short: as §2
[2] = read-out: LC50 (the source's name)

Cc1cc(O)c(C2=NN(c3ccc(S(N)(=O)=O)cc3)C(c3ccccc3Cl)C2)cc1Cl (stereo not drawn) gave a GI50 (SK-MEL-5) of 3.85 µM, an LC50 (SK-MEL-5) of 36 µM and a TGI (SK-MEL-5) of 12.3 µM. The GI50 (MDA-MB-435) was 1.85 µM, the TGI (MDA-MB-435) was 3.92 µM and the CC50 (MDA-MB-435; [2]) was 8.32 µM. The GI50 (MDA-MB-468) was 2.22 µM, the TGI (MDA-MB-468) was 4.74 µM and the CC50 (MDA-MB-468; [2]) was greater than 100 µM. The GI50 (CCRF-CEM) was 4.81 µM, the LC50 (concentration causing net 50% loss of initial cells) (CCRF-CEM) was greater than 100 µM and the TGI (CCRF-CEM) was greater than 100 µM. For the same compound, the GI50 [1] was 3.28 µM, the CC50 [1, 2] was greater than 100 µM and the GI50 (SR) was 2.97 µM. For the same compound, the LC50 (concentration killing 50% of initial cells) (SR) was greater than 100 µM, the GI50 (OVCAR-8) was 2.94 µM and the TGI (OVCAR-8) was 11.2 µM. It also gave a CC50 (OVCAR-8; [2]) greater than 100 µM, a GI50 (SW-620) of 1.97 µM and a TGI (SW-620) of 4.1 µM. For the same compound, the GI50 (DU-145) was 2.01 µM, the LC50 (concentration causing net 50% loss of initial cells) (DU-145) was 7.35 µM and the TGI (DU-145) was 3.85 µM. It also gave a GI50 (PC-3) of 1.58 µM, a TGI (PC-3) of 3.32 µM and a CC50 (PC-3; [2]) of 6.98 µM. For the same compound, the GI50 (NCI-H226) was 3.03 µM, the TGI (NCI-H226) was 9.44 µM and the CC50 (NCI-H226; [2]) was greater than 100 µM. It also gave a GI50 (MOLT-4) of 4.04 µM, an LC50 (MOLT-4) greater than 100 µM and a TGI (MOLT-4) greater than 100 µM. It also gave a GI50 (SNB-75) of 2.23 µM, a TGI (SNB-75) of 8.83 µM and a CC50 (SNB-75; [2]) of 63.6 µM. For the same compound, the GI50 (HL-60(TB)) was 3.44 µM, the LC50 (HL-60(TB)) was greater than 100 µM and the TGI (HL-60(TB)) was 100 µM. It also gave a GI50 (RPMI-8226) of 2.97 µM, an LC50 (concentration for net 50% loss of initial cells) (RPMI-8226) greater than 100 µM and a TGI (RPMI-8226) of 8.35 µM. The GI50 (HCC 2998) was 2.1 µM, the LC50 (net 50% loss of initial cells) (HCC 2998) was 7.3 µM and the TGI (HCC 2998) was 3.91 µM. For the same compound, the GI50 (U-251) was 2.25 µM, the TGI (U-251) was 5.02 µM and the CC50 (U-251; [2]) was 36.9 µM. The GI50 (NCI/ADR-RES) was 2.7 µM, the TGI (NCI/ADR-RES) was 6.85 µM and the CC50 (NCI/ADR-RES; [2]) was 38.8 µM. It also gave a GI50 (786-0) of 2.25 µM, a TGI (786-0) of 4.52 µM and a CC50 (786-0; [2]) of 9.1 µM. For the same compound, the GI50 (MDA-MB-231) was 2.14 µM, the TGI (MDA-MB-231) was 4.52 µM and the CC50 (MDA-MB-231; [2]) was 9.52 µM. It also gave a GI50 (ACHN) of 3.34 µM, a TGI (ACHN) of 11 µM and a CC50 (ACHN; [2]) of 34.3 µM. The GI50 (SF-268) was 1.92 µM, the TGI (SF-268) was 3.72 µM and the GI50 (LOX IMVI) was 1.78 µM. For the same compound, the TGI (LOX IMVI) was 3.21 µM, the CC50 (LOX IMVI; [2]) was 5.8 µM and the GI50 (HOP-92) was 1.94 µM. For the same compound, the TGI (HOP-92) was 6.32 µM, the CC50 (HOP-92; [2]) was 3.12 µM and the GI50 (OVCAR-4) was 2.73 µM. It also gave an LC50 (OVCAR-4) of 40 µM, a TGI (OVCAR-4) of 8.48 µM and a GI50 (OVCAR-5) of 1.74 µM. It also gave an LC50 (OVCAR-5) of 6.23 µM, a TGI (OVCAR-5) of 3.3 µM and a GI50 (NCI-H460) of 2.16 µM. The LC50 (50% lethal concentration) (NCI-H460) was 8.21 µM, the TGI (NCI-H460) was 4.21 µM and the GI50 (IGROV-1) was 2.58 µM. For the same compound, the LC50 (net 50% loss of initial cells) (IGROV-1) was 47.2 µM, the TGI (IGROV-1) was 14 µM and the GI50 (HT-29) was 1.92 µM. For the same compound, the TGI (HT-29) was 3.63 µM and the CC50 (HT-29; [2]) was 6.83 µM.
